Source: PubChem BioAssay
Hits are enriched below; roughly 1.5% of the tested compounds scored in any of these assays.
CCR6 antag = antagonists of human CCR6 receptor; P51684; CHO-K1 CCR6 PathHunter beta-arrestin, luminescence, CCL20-stimulated; inhibition, % at 20 µM; 0.49% of 340,000 active; AID 493098;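 active = compounds whose inhibition of the agonist-driven luminescence signal at 20 µM reaches about 50%, limit read from the data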;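 note: cells stimulated with CCL20 at 14 nM final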
EBI2 block = blocks human EBI2 receptor beta-arrestin signaling. inhibition, % at 5 µM. 0.81% of 360,000 active. AID 651636. P32249. EBI2 beta-arrestin recruitment, luminescence, 7a,25-OHC stimulated; in the data active = inhibition above about 38%;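 note: enzyme fragment complementation signal reports receptor beta-arrestin coupling in cells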
APJ agonist = activates the human apelin receptor APJ; P35414; CHO-K1 APJ PathHunter beta-arrestin, luminescence; 0% DMSO wells, 100% apelin; activation, % at 20 µM; 0.11% of 330,000 active;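 active = activation more than six SD over the plate average, tested at 20 µM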
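system = engineered CHO-K1 APJ arrestin reporter cells | input = 1000 cells per well | timing = overnight seeding, 90 min compound at 25 °C, 1 h detection | measured by = enzyme-fragment complementation luminescence | read-out = beta-arrestin recruitment to APJ as agonist activity, luminescent signal | control set = negative DMSO alone, positive Apelin-13 at 10 nM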
APJ antag = antagonists of human APJ apelin receptor; CHO-K1 APJ beta-arrestin complementation, luminescence; inhibition, % at 20 µM; 0.32% of 330,000 active; AID 2521;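 active = inhibition above about 40% at 20 µM, limit read from the data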;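 note: cells challenged with 10 nM apelin-13 agonist together with compound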
CXCR6 inh = inhibitors of human CXCR6 receptor; inhibition, % at 20 µM; 0.36% of 360,000 active; CHO-K1 PathHunter CXCR6 beta-arrestin, luminescence; AID 602244; in the data active = inhibition above about 34%, passing the limit was not always enough;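 note: antagonist mode with CXCL16 agonist at 10 nM final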
Target sequence (O00574 whole entry, looked up): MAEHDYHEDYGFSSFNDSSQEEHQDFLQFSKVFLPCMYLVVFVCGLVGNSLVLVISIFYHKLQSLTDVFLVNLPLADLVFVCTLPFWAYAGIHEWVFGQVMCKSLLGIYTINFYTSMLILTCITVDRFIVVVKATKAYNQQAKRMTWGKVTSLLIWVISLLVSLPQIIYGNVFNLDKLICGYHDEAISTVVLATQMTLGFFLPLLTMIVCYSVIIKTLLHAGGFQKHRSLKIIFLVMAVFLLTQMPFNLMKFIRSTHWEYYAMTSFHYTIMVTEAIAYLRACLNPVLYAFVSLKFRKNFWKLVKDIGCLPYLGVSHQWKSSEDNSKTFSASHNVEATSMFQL
APJ antag confirm = confirmation of human APJ apelin receptor antagonists | shares compounds with APJ antag | 66% of 950 active | APJ beta-arrestin recruitment, luminescence, antagonist mode | AID 2766 | inhibition, % at 20 µM; in the data active = inhibition above about 50%
Hits are given with their value.

Screening N#Cc1c(N)n(CCCN2CCOCC2)c2nc3ccccc3nc12 returned CCR6 antag inactive, EBI2 block inactive, APJ agonist inactive, APJ antag 43, CXCR6 inh inactive and APJ antag confirm inactive.
For CCOc1ccc(N2CC(C(=O)Nc3cccc(S(=O)(=O)N4CCCCC4)c3)CC2=O)cc1 (stereo not given) the results were CCR6 antag inactive, EBI2 block inactive, APJ agonist inactive, APJ antag inactive and CXCR6 inh inactive.
`COc1ccc(C(=O)COC(=O)c2cccnc2Cl)c(OC)c1` gave CCR6 antag inactive, EBI2 block inactive, APJ agonist inactive, APJ antag inactive and CXCR6 inh inactive.
CN(C)c1ccc(/C=C2\C(=N)N3C(=NC2=O)Sc2cc(S(C)(=O)=O)ccc23)cc1 was read as APJ agonist inactive, APJ antag 53 and APJ antag confirm inactive.
`Cn1c(=O)c(C(=S)NC(=O)C2CC2)c(N)n(Cc2ccccc2)c1=O` gave APJ agonist inactive, APJ antag 41.9 and APJ antag confirm 72.1.
`CC(C)[C@@H](C(=O)N[C@@H](CCc1ccc(O)cc1)C(=O)O)N(C)C(=O)[C@H](CO)NC(=O)[C@@H](O)[C@H](N)CCCCCCCCl` gave EBI2 block inactive and CXCR6 inh inactive.
`O=C(C[C@H]1CC[C@@H]2[C@H](COC[C@H](O)CN2C(=O)c2cnccn2)O1)NCc1ccc(Cl)cc1` gave EBI2 block inactive.
For CCC/C=C/c1ccc(CN2C(C(C)C)C(=O)N(Cc3cn(CCC4OCCO4)nn3)CCS2(=O)=O)cc1 (stereo not given) the results were EBI2 block inactive and CXCR6 inh inactive.
`COc1cc(OC)cc(C(=O)N[C@H](C(=O)OCC(=O)c2ccc(C)c([N+](=O)[O-])c2)C(C)C)c1` gave CCR6 antag 50.2, EBI2 block inactive, APJ agonist inactive, APJ antag 47.9, CXCR6 inh inactive and APJ antag confirm 51.3.
`Cc1ccnc2nc(C(=O)Nc3cc(Cl)ccc3N3CCOCC3)nn12` gave CCR6 antag inactive, EBI2 block inactive, APJ agonist inactive, APJ antag 57.0, CXCR6 inh inactive and APJ antag confirm inactive.
Screening O=S(=O)(Nc1cccnc1)c1cccc(C(F)(F)F)c1 returned CCR6 antag inactive, EBI2 block inactive, APJ agonist inactive, APJ antag inactive and CXCR6 inh inactive.
COc1cc(/C=C2/C(=O)N(c3ccc(C(=O)O)cc3)N=C2C)cc(OC)c1O was read as CCR6 antag 69, EBI2 block inactive, APJ agonist inactive, APJ antag 59, CXCR6 inh 40 and APJ antag confirm 95.
Screening C#CCOCCOCCOCCNc1nc(N2CCOCC2)nc(N2CCN(C(=O)CCCCCCCCCCNC(=O)[C@@H]([C@H](C)CC)n3cc(CCCCCN)nn3)CC2)n1 returned CCR6 antag inactive, EBI2 block inactive, APJ agonist inactive, APJ antag inactive and CXCR6 inh inactive.
CC(=O)NC(c1cccc([N+](=O)[O-])c1)c1c(OC(C)=O)ccc2ccccc12 (stereo not given) was read as CCR6 antag inactive, EBI2 block inactive, APJ agonist inactive, APJ antag inactive and CXCR6 inh inactive.
COC(=O)c1ccc2nc(-c3ccc(C#N)cc3)c(Cc3cccc(Cl)c3)n2c1 was read as EBI2 block inactive and CXCR6 inh inactive.
Screening O=C(CNC(=O)c1ccco1)NCC(=O)OCC(=O)c1ccc(Cl)c([N+](=O)[O-])c1 returned CCR6 antag 89, EBI2 block inactive, APJ agonist inactive, APJ antag 82, CXCR6 inh 58 and APJ antag confirm 147.
O=C(Nc1nc2ccc(F)cc2s1)c1ccccn1 was read as CCR6 antag 65, APJ agonist inactive, APJ antag 77 and APJ antag confirm 68.
Screening CC(=O)Nc1cc(C(=O)OCC(=O)c2ccc(C)cc2)ccc1C returned CCR6 antag inactive, EBI2 block inactive, APJ agonist inactive, APJ antag inactive and CXCR6 inh inactive.
CCc1ccc2c(c1)C1(NN=C(c3cccc4ccccc34)S1)C(=O)N2 (stereo not given) was read as EBI2 block inactive, APJ agonist inactive, APJ antag 42, CXCR6 inh inactive and APJ antag confirm inactive.
COc1ccc(S(=O)(=O)N2CCN(C(=O)c3cc(C)on3)CC2)cc1 was read as CCR6 antag inactive, EBI2 block inactive, APJ agonist inactive, APJ antag inactive and CXCR6 inh inactive.
